Measurements reported in PubChem BioAssay AID588732 (Vanderbilt Specialized Chemistry Center, 2011).
Activity calls are given as the source filed them.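 How the source made its calls: active means compound shifting glutamate potency twofold either way, or pushing peak response under 75% or over a set limit; inactive means the rest.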

Target: Metabotropic glutamate receptor 8 (Rattus norvegicus) (UniProt P70579)
Assay: rat mGlu8 allosteric modulation, glutamate curve shift, profiling panel, selectivity assay for mGlu5 PAM project, thallium flux, HEK/GIRK cells (AID 588732)
Conditions: glutamate CRC shift, at 10 µM; for Emax: measured here: glutamate max response with compound
Procedure, shortened: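 Test system: rat mGlu8 receptor expressed in HEK/GIRK cells; Also added: glutamate agonist concentration-response curve; Compound: 10 µM test compound, single dose; Controls: glutamate curve without test compound as reference; Read-out: glutamate EC50 shift and %Emax versus no-compound curve; Measured by: FluoZin2 fluorescence slope reporting thallium flux.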

Metabotropic glutamate receptor 8 (Rattus norvegicus), sequence (P70579 whole entry, looked up): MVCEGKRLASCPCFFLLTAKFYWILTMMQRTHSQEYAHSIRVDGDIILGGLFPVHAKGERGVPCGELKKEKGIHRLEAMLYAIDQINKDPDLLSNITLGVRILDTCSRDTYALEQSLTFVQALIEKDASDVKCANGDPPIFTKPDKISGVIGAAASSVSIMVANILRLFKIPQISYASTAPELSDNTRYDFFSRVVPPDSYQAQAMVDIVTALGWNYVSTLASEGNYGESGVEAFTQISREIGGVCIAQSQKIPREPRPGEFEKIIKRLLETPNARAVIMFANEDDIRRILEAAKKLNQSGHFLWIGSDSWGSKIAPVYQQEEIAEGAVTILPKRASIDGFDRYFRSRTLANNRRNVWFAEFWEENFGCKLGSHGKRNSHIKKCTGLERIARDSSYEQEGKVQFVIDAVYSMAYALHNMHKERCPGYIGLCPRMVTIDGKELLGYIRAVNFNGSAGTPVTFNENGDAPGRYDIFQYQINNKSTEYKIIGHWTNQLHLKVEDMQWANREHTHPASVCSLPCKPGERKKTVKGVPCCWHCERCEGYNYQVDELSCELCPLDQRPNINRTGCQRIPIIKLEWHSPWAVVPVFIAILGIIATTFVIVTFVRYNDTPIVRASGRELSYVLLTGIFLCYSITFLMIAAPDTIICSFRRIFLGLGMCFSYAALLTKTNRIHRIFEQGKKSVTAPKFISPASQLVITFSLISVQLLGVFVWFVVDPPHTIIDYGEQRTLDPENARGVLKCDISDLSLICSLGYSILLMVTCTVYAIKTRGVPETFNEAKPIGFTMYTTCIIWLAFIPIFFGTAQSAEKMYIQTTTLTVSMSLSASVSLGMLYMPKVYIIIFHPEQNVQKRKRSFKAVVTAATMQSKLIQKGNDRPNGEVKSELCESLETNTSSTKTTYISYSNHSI

Structure (SMILES): C[C@@H](NC(=O)c1ccc(C#Cc2cccc(F)c2)cn1)C(C)(C)O
- fold shift: 1.36 (inactive)
- Emax: 89%

Structure (SMILES): CC1(NC(=O)c2ccc(C#Cc3cccc(F)c3)cn2)COC1
- fold shift: 1.1 (inactive)
- Emax: 92%
